Screen size: about 190,000 compounds; about 1,300 (0.68%) were called active. This excerpt belongs to a sample that is enriched for actives. Values without a mark were called inactive.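 Rule for the calls: active = primary screen inhibition at 20 µM above a set limit (cut at about 50% in these data); inactive = the rest.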

Broadly, the inhibition is the change of the read-out against control, counted positive when it falls.

In the assay the test system is diaphorase (Clostridium kluyveri). In words: diaphorase inhibitors and chemical oxidizers, primary screen, counter-screen for diaphorase-coupled primary assays, biochemical, uHTS, resorufin fluorescence (AID 1217).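 Note: plate controls were DMSO with full reaction for no effect and wells lacking NADH for full effect.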 Particulars: diaphorase resazurin-to-resorufin fluorescence, NADH, 16 min; at 20 µM; hits give high values; bacterial (C. kluyveri) enzyme, not human. The method in brief:
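Test system: bacterial diaphorase enzyme (C. kluyveri); Quantity: 0.14 U/mL diaphorase, enzyme working solution; Times: reaction incubation of 16 min at room temperature; Measured by: fluorescence of resorufin formed from resazurin, Ex 544/Em 590 nm; Benchmarks: positive control minus NADH, DMSO neutral control.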
In general terms: The purpose of a counterscreen is to sort out artefacts and off-target activity.
As for `CCOC(=O)C1(S(=O)(=O)c2ccccc2)CCN(Cc2ccccc2)CC1`, the inhibition was 16.8%. `CCOC(=O)C1(CC2CCCCO2)CCN(Cc2nc(-c3cccs3)oc2C)CC1` (stereo unspecified): the inhibition is 56.2% (active). With `c1ccc(-c2cc3c(NCC4COc5ccccc5O4)ncnc3s2)cc1` (stereo unspecified), the inhibition was 14.4%.

Consider `COc1ccc(CC(NC(C)=O)C(=O)NC2CCN(C(=O)c3ccc(OC)c(OC)c3)CC2)cc1OC` (stereo unspecified), for which the inhibition was 10.9%. In the case of `S=C(Cc1ccc(Cl)cc1)N1CCOCC1`, the inhibition was -0.3%. For `Cc1ccc(C)c(-n2cc(CN3CCN(C(=O)c4ncn[nH]4)CC3)c(-c3ccccc3)n2)c1` the value was 13.7%. To `N#C/C=C(/c1ccc(F)cc1)N1CCOCC1` belongs 20.9%. For `Oc1ccc(/C=N/Nc2ccc(C(F)(F)F)cn2)cc1O` the value was 53.7% (active); for `Cc1cc(Oc2ccccc2)nc(N2CCOCC2)n1`, 8.4%.

As for `O=C(Nc1ccccc1-c1ccccc1)c1cccs1`, the inhibition was 7.8%. For `OCCC1CN(Cc2cccc(OC3CCCC3)c2)CCN1Cc1ccsc1` (stereo unspecified) the value was 8.6%. For `O=C(CSc1ncn[nH]1)Nc1ccnc2ccccc12` the value was -2.2%; for `Cc1ccnc(N2CCC(C(=O)NC3CCCCCC3)CC2)n1`, 0.8%. For `COCCN(CCOC)S(=O)(=O)c1ccc(/C(O)=C(\C#N)c2nc3ccccc3[nH]2)cc1` the value was 5.6%. With `CCOc1ccc(-n2c(O)c(/C=N/Nc3nc(C)cc(C)n3)c3ccccc3c2=O)cc1`, the inhibition is -1.1%. As for `CCN(CC)c1ccc2cc(C(=O)O)c(=O)oc2c1`, the inhibition is 11.2%. To `COc1ccc(N2CCN(c3ccc([N+](=O)[O-])nc3)CC2)cc1` belongs -1%; to `C=CCNC(=S)NNC(=O)COc1c(Cl)cc(Cl)cc1Cl`, 10.5%; to `CC(C)CC(=O)NC(=S)NNC(=O)c1cccc([N+](=O)[O-])c1`, 58.7% (active). Consider `CCn1c(O)c(N=NC2=NC(=O)CS2)c2cc(C)ccc21`, for which the inhibition was 86.4% (active).

In the case of `Cc1ccc(NC(=O)CSc2nnc(COc3ccccc3C)o2)cc1`, the inhibition was 55.6% (active).

Regarding `C[C@H](NC(=O)c1ccccc1Cl)C(=O)OCCOc1cccc(Cl)c1`, the inhibition is 11.2%. For `Cc1ccnc(Nc2nc3ccccc3s2)n1` the value was -16.3%; for `COCCN(C(=O)CCC(=O)Nc1nccs1)C(C(=O)NC(C)(C)C)c1ccc(Cl)cc1` (stereo unspecified), 10.1%; for `O=C(CSc1ccc(-c2ccco2)nn1)NCc1ccc2c(c1)OCO2`, 18.6%. To `CN(CC#CCC(c1ccccc1)c1ccccc1)C(C)(C)C` belongs 17.9%.
